Active and inactive are the calls of the source. The rule behind the calls is not given here.

One experiment deals with Plasmodium falciparum. The experiment can be described thus: Inhibition of Plasmodium falciparum falcipain-2 hemoglobinase activity at 200 nM after 90 mins by Coomassie Blue R-250 staining-based densitometric analysis. An outline of the steps: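 Human hemoglobin 0.1 mg/ml digested by 20 nM recombinant falcipain-2 in 100 mM sodium acetate, 10 mM DTT, 10% glycerol, pH 5.5, with or without compound, 37 °C for 90 min. Quenched with denaturing SDS sample buffer, products run on 15% SDS-PAGE, Coomassie-stained, and remaining hemoglobin quantified by densitometry.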
`CC1=CCC(C(=O)/N=C2\CC=C(S(=O)(=O)O)c3cc(S(=O)(=O)O)cc(S(=O)(=O)O)c32)=C/C1=N/C(=O)C1=CC=C/C(=N\C(=O)/N=C2\C=CC=C(C(=O)/N=C3/CC(C(=O)/N=C4\CC=C(S(=O)(=O)O)c5cc(S(=O)(=O)O)cc(S(=O)(=O)O)c54)=CC=C3C)C2)C1`: the inhibition entry was “Active”.

The test system of a further experiment is Plasmodium falciparum. In words: Binding affinity to Plasmodium falciparum falcipain-2 at 1:1 compound to protein molar ratio by isothermal titration assay. An outline of the steps:
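Recombinant mature falcipain-2 domain (241 aa, E. coli-expressed, Ni-column purified, refolded), 5 µM in 100 mM sodium acetate pH 5.5, 5% glycerol, 10 mM DTT; suramin added stepwise from stock in same buffer. Intrinsic tryptophan fluorescence read at ex 295/em 340 nm; maximum dilution 10%, with fluorescence and protein concentration corrected. Stoichiometry taken from inflection of first-derivative titration curve.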
As for `CC1=CCC(C(=O)/N=C2\CC=C(S(=O)(=O)O)c3cc(S(=O)(=O)O)cc(S(=O)(=O)O)c32)=C/C1=N/C(=O)C1=CC=C/C(=N\C(=O)/N=C2\C=CC=C(C(=O)/N=C3/CC(C(=O)/N=C4\CC=C(S(=O)(=O)O)c5cc(S(=O)(=O)O)cc(S(=O)(=O)O)c54)=CC=C3C)C2)C1`, the outcome was Active.

Tested on in another experiment: not listed separately
In words: Inhibition of Plasmodium falciparum falcipain-2 peptidolytic activity using Z-Phe-Arg-AMC as substrate measured over 30 mins by spectrofluorimetric analysis. An outline of the steps: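 Recombinant falcipain-2 at 20 nM in 100 mM sodium acetate, 10 mM DTT, 10% glycerol, pH 5.5, with 50 µM Z-Phe-Arg-AMC and varying inhibitor concentrations. AMC release followed continuously (ex 355/em 460 nm) over 30 min at 23 ± 2 °C. IC50 from percent activity versus inhibitor concentration fitted to four-parameter logistic; at least three independent experiments.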
`CCc1ccc(C(=O)Nc2ccc(S(=O)(=O)O)c3cc(S(=O)(=O)O)cc(S(=O)(=O)O)c23)cc1NC(=O)c1cccc(NC(=O)Nc2cccc(C(=O)Nc3cc(C(=O)Nc4ccc(S(=O)(=O)O)c5cc(S(=O)(=O)O)cc(S(=O)(=O)O)c45)ccc3CC)c2)c1` had an IC50 of 0.08 µM.
In turn, `O=C(Nc1cccc(C(=O)Nc2cc(C(=O)Nc3ccc(S(=O)(=O)O)c4cc(S(=O)(=O)O)cc(S(=O)(=O)O)c34)ccc2F)c1)Nc1cccc(C(=O)Nc2cc(C(=O)Nc3ccc(S(=O)(=O)O)c4cc(S(=O)(=O)O)cc(S(=O)(=O)O)c34)ccc2F)c1` had an IC50 of 0.042 µM.
Molecule `CC(C)c1ccc(C(=O)Nc2ccc(S(=O)(=O)O)c3cc(S(=O)(=O)O)cc(S(=O)(=O)O)c23)cc1NC(=O)c1cccc(NC(=O)Nc2cccc(C(=O)Nc3cc(C(=O)Nc4ccc(S(=O)(=O)O)c5cc(S(=O)(=O)O)cc(S(=O)(=O)O)c45)ccc3C(C)C)c2)c1` returned a half-maximal inhibitory concentration (IC50) of 0.111 µM.
The same measure, in the same setting: the result for `COCc1ccc(C(=O)Nc2ccc(S(=O)(=O)O)c3cc(S(=O)(=O)O)cc(S(=O)(=O)O)c23)cc1NC(=O)c1cccc(NC(=O)Nc2cccc(C(=O)Nc3cc(C(=O)Nc4ccc(S(=O)(=O)O)c5cc(S(=O)(=O)O)cc(S(=O)(=O)O)c45)ccc3COC)c2)c1` reads 0.06 µM; that for `O=C(Nc1cccc(C(=O)Nc2cccc(C(=O)Nc3ccc(S(=O)(=O)O)c4cc(S(=O)(=O)O)cc(S(=O)(=O)O)c34)c2)c1)Nc1cccc(C(=O)Nc2cccc(C(=O)Nc3ccc(S(=O)(=O)O)c4cc(S(=O)(=O)O)cc(S(=O)(=O)O)c34)c2)c1`, 0.036 µM.
Same read-out and setting: the result for `CC1=CCC(C(=O)/N=C2\CC=C(S(=O)(=O)O)c3cc(S(=O)(=O)O)cc(S(=O)(=O)O)c32)=C/C1=N/C(=O)C1=CC=C/C(=N\C(=O)/N=C2\C=CC=C(C(=O)/N=C3/CC(C(=O)/N=C4\CC=C(S(=O)(=O)O)c5cc(S(=O)(=O)O)cc(S(=O)(=O)O)c54)=CC=C3C)C2)C1` reads 0.095 µM; that for `O=C(Nc1cccc(C(=O)Nc2ccc(S(=O)(=O)O)c3cc(S(=O)(=O)O)cc(S(=O)(=O)O)c23)c1)Nc1cccc(C(=O)Nc2ccc(S(=O)(=O)O)c3cc(S(=O)(=O)O)cc(S(=O)(=O)O)c23)c1`, 0.167 µM.
Turning to `O=C(Nc1cccc(C(=O)Nc2cc(C(=O)Nc3ccc(S(=O)(=O)O)c4cc(S(=O)(=O)O)cc(S(=O)(=O)O)c34)ccc2-c2ccccc2)c1)Nc1cccc(C(=O)Nc2cc(C(=O)Nc3ccc(S(=O)(=O)O)c4cc(S(=O)(=O)O)cc(S(=O)(=O)O)c34)ccc2-c2ccccc2)c1`, inhibition was half-maximal at 0.062 µM (IC50).
`O=C(Nc1cccc(C(=O)Nc2ccc(S(=O)(=O)O)cc2S(=O)(=O)O)c1)Nc1cccc(C(=O)Nc2ccc(S(=O)(=O)O)cc2S(=O)(=O)O)c1` had an IC50 of 0.098 µM.
Same read-out and setting: as for `O=C(Nc1cccc(C(=O)Nc2cc(C(=O)Nc3ccc(S(=O)(=O)O)c4cc(S(=O)(=O)O)cc(S(=O)(=O)O)c34)ccc2Cl)c1)Nc1cccc(C(=O)Nc2cc(C(=O)Nc3ccc(S(=O)(=O)O)c4cc(S(=O)(=O)O)cc(S(=O)(=O)O)c34)ccc2Cl)c1`, the figure is 0.078 µM.
`COc1ccc(C(=O)Nc2ccc(S(=O)(=O)O)c3cc(S(=O)(=O)O)cc(S(=O)(=O)O)c23)cc1NC(=O)c1cccc(NC(=O)Nc2cccc(C(=O)Nc3cc(C(=O)Nc4ccc(S(=O)(=O)O)c5cc(S(=O)(=O)O)cc(S(=O)(=O)O)c45)ccc3OC)c2)c1` yielded a 50% inhibitory concentration (IC50) of 0.067 µM.

One may read the IC50 as the concentration needed to halve the response being measured. Read a low IC50 as inhibition by little substance.
